# Laboratory results: ChEMBL document CHEMBL1155242, “Radiolabeled 5-iodo-3'-O-(17beta-succinyl-5alpha-androstan-3-one)-2'-deoxyuridine and its 5'-monophosphate for imaging and therapy of androgen receptor-positive cancers: synthesis and biological evaluation” (J Med Chem, 2009)
# Calls of active or inactive are those of the source. The calls are words filed in the database; no cut-off is given here.
# Assays:
# Albumin [1] = molecular target: T1, Albumin (Mus musculus, UniProt P07724); experiment: Binding affinity to mouse serum albumin at 10 to 20 uCi/mL after 60 mins by size-exclusion HPLC analysis; format: ADME; conditions: isolated protein, 1 h
# In short: (§1)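 Radioiodinated compound incubated 60 min with human, rabbit or mouse serum, or with purified human SHBG. Aliquots analysed on a TSK3000 size-exclusion column: 0.1 M potassium phosphate/0.1 M Na2SO4 (1:1, pH 6.8) for 20 min, then 0–40% CH3CN over 20 min, held 30 min, 0.7 mL/min. Protein-bound versus free radioactivity read from the peaks.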
# Albumin [2] = molecular target: Albumin (Homo sapiens, UniProt P02768); experiment: Binding affinity to human serum albumin at 10 to 20 uCi/mL after 60 mins by size-exclusion HPLC analysis; format: ADME; conditions: isolated protein, 1 h; in short: as §1
# Albumin [3] = molecular target: Albumin (Oryctolagus cuniculus, UniProt P49065); experiment: Binding affinity to rabbit serum albumin at 10 to 20 uCi/mL after 60 mins by size-exclusion HPLC analysis; format: ADME; conditions: isolated protein, 1 h; in short: as §1
# [4] = Stability in mouse serum assessed as intact compound remaining at 10 to 20 uCi/mL after 60 mins by size-exclusion HPLC analysis; format: ADME, cell-free; conditions: read-out: Stability; in short: as §1
# [5] = Stability in rabbit serum assessed as intact compound remaining at 10 to 20 uCi/mL after 60 mins by size-exclusion HPLC analysis; format: ADME, cell-free, Oryctolagus cuniculus; conditions: read-out: Stability; in short: as §1
# [6] = Stability in human serum assessed as intact compound remaining at 10 to 20 uCi/mL after 60 mins by size-exclusion HPLC analysis; format: ADME, cell-free; conditions: read-out: Stability; in short: as §1
# [7] = molecular target: T2, Sex hormone-binding globulin (Homo sapiens, UniProt P04278); experiment: Binding affinity to human sex hormone binding globulin at 10 to 20 uCi up to 6 hrs by size-exclusion HPLC analysis; format: ADME
# T2 sequence (P04278 whole entry): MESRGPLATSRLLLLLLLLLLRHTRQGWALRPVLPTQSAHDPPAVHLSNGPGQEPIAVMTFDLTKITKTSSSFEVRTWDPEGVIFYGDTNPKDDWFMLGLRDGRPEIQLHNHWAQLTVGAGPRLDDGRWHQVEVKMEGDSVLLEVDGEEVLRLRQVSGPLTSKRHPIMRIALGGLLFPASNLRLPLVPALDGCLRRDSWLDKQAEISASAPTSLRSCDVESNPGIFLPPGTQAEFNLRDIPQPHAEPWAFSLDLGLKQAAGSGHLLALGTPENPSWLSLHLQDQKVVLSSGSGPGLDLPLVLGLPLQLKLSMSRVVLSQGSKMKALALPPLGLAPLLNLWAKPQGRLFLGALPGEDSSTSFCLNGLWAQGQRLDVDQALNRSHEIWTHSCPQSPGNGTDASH
# [8] = molecular target: T2, Sex hormone-binding globulin; experiment: Binding affinity to human sex hormone binding globulin at 10 to 20 uCi up to 6 hrs by reversed phase HPLC analysis; format: ADME
# Albumin [9] = molecular target: T1, Albumin; experiment: Binding affinity to mouse serum albumin at 10 to 20 uCi/mL after 60 mins by reversed phase HPLC analysis; format: ADME; conditions: isolated protein, 1 h
# [10] = Stability in mouse serum assessed as intact compound remaining at 10 to 20 uCi/mL after 60 mins by reversed phase HPLC analysis; format: ADME, cell-free; conditions: read-out: Stability
# In short: (§2)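 After 60 min incubation in human, rabbit or mouse serum, incubation mixtures were extracted. Extracts were run on C18 reverse-phase HPLC with H2O/CH3CN, both with 0.07% TFA: 100% aqueous for 10 min, then 0–95% CH3CN over 30 min, held 20 min. Intact radioactive compound was distinguished from degradation product against nonradioactive reference standards.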
# [11] = Stability in rabbit serum assessed as intact compound remaining at 10 to 20 uCi/mL after 60 mins by reversed phase HPLC analysis; format: ADME, cell-free, Oryctolagus cuniculus; conditions: read-out: Stability; in short: as §2
# [12] = Stability in human serum assessed as intact compound remaining at 10 to 20 uCi/mL after 60 mins by reversed phase HPLC analysis; format: ADME, cell-free; conditions: read-out: Stability; in short: as §2
# [13] = Stability in human OVCAR-3 cells expressing androgen receptor assessed as half life at 0.01 to 5 uCi/mL by silica gel instant thin layer chromatography; format: ADME, cell-based
# [14] = Stability in human OVCAR-3 cells expressing androgen receptor assessed as assessed as compound degradation at 0.01 to 5 uCi/mL up to 24 hrs by silica gel instant thin layer chromatography; format: ADME, cell-based; conditions: read-out: Activity
# OVCAR-3 [15] = experiment: Antitumor activity against human OVCAR-3 cells xenografted in athymic NCr mouse at 14 uCi, ip administered 12 days after tumor implantation as single dose measured 5 weeks after implantation; format: functional, organism-based; conditions: tested as the 125I-labelled form
# In short: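 Athymic NCr-nu/nu female mice bearing ip OVCAR-3 implants; compound given ip either as one 14 μCi/mouse dose or as three escalating daily doses of 5, 10 and 15 μCi/mouse (total 30 μCi); tumor response assessed at necropsy.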
# OVCAR-3 [16] = experiment: Antitumor activity against human OVCAR-3 cells xenografted in athymic NCr mouse administered 12 days after tumor implantation at a escalating dose of 5 uCi, ip of day 1, 20 uCi, ip on day 2, 15 uCi, ip on day 3 measured 5 weeks after implantation; format: functional, organism-based; conditions: tested as the 125I-labelled form
# T1 sequence (P07724 whole entry): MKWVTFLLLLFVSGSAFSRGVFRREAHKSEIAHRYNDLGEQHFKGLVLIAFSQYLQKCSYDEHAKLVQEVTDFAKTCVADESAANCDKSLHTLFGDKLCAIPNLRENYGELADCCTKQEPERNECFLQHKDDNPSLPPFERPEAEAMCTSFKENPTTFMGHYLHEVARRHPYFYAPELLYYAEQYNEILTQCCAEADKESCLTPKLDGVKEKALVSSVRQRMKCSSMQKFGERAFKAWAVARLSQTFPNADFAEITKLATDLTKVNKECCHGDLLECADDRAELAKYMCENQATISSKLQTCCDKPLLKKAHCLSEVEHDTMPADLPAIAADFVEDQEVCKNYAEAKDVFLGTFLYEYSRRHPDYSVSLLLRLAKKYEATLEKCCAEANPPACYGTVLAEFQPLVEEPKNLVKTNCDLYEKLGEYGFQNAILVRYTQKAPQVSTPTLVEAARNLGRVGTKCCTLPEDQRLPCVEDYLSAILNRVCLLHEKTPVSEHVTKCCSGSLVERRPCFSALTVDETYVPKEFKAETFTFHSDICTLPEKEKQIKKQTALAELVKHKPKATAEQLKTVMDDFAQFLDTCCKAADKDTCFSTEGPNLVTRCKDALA
# Chain of Albumin (Homo sapiens, UniProt P02768) (P02768 whole entry): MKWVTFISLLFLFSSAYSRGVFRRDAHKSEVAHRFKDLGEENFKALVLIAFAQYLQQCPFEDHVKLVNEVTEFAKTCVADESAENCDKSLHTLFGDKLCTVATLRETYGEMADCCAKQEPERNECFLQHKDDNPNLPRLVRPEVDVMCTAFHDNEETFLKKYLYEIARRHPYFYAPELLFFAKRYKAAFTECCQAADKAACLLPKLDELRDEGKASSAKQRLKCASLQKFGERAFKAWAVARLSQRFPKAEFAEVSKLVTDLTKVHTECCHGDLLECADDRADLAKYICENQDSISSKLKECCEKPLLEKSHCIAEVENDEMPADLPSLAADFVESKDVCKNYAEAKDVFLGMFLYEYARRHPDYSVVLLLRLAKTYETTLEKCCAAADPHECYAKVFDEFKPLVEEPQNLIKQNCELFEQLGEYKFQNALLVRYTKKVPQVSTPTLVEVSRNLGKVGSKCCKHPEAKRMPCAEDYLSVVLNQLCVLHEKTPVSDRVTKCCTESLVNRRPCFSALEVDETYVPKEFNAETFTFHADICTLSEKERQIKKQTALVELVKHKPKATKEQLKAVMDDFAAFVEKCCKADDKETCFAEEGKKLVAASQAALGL
# Chain of Albumin (Oryctolagus cuniculus, UniProt P49065) (P49065 whole entry): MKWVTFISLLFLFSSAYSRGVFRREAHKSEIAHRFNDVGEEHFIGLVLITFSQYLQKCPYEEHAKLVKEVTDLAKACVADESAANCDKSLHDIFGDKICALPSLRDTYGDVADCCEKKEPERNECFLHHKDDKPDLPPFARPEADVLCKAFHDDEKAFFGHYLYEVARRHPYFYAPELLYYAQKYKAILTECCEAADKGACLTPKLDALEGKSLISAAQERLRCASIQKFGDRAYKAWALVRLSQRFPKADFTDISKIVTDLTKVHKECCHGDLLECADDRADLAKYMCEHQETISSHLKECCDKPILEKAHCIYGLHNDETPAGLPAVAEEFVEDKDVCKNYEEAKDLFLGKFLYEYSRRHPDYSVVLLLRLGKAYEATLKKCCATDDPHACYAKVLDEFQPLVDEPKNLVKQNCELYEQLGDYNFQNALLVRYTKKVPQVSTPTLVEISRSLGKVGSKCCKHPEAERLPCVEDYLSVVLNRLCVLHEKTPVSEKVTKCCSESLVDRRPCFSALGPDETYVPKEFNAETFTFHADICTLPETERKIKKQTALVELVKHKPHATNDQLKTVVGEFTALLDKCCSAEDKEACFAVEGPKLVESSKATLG
SMILES,Activity (Albumin [1]),Activity (Albumin [2]),Activity (Albumin [3]),remaining at 1 h [4],remaining at 1 h [5],remaining at 1 h [6],Activity [7],Activity [8],Activity (Albumin [9]),remaining at 1 h [10],remaining at 1 h [11],remaining at 1 h [12],half-life [13],metabolised at 24 h [14],Activity (OVCAR-3 [15]),Activity (OVCAR-3 [16])
CCOC(=O)CCC(=O)O[C@H]1C[C@H](n2cc([125I])c(=O)[nH]c2=O)O[C@@H]1CO,Not Active,Not Active,Not Active,< 2%,< 2%,> 90%,Not Active,Not Active,Not Active,< 2%,< 2%,> 90%,,,,
C[C@]12CCC(=O)C[C@@H]1CC[C@@H]1[C@@H]2CC[C@]2(C)[C@@H](OC(=O)CCC(=O)O[C@H]3C[C@H](n4cc([123I])c(=O)[nH]c4=O)O[C@@H]3CO)CC[C@@H]12,,,,,,,,,,,,,13.2 h,> 70%,,
O=c1[nH]c(=O)n([C@H]2C[C@H](O)[C@@H](COP(=O)(O)O)O2)cc1[125I],Not Active,Not Active,Not Active,,30%,30%,Not Active,Not Active,Not Active,,30%,30%,,,,
C[C@]12CCC(=O)C[C@@H]1CC[C@@H]1[C@@H]2CC[C@]2(C)[C@@H](OC(=O)CCC(=O)O[C@H]3C[C@H](n4cc(I)c(=O)[nH]c4=O)O[C@@H]3CO)CC[C@@H]12,,,,,,,,,,,,,,,inactive,inactive
